This is a sample that favours compounds with a hit; in the whole collection about 1.9% have one here.
UBC9 SUMO inh: SUMOylation inhibition. inhibition, % at 35 µM. HTRF SUMOylation assay, SAE1/SAE2 + UBC9, in vitro. AID 2006. 0.36% of 290,000 active; in the data active = inhibition above about 50%, passing the limit was not always enough
Target sequence (P63279 whole entry, looked up): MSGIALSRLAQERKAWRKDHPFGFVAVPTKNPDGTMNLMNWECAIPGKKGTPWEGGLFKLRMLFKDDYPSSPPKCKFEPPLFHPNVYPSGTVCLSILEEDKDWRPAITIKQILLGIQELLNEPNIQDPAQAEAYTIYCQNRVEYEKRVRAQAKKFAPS
LMPTP inh: blocks human LMPTP phosphatase | AID 651560 | recombinant LMPTP-A, OMFP fluorogenic substrate, fluorescence intensity | 0.22% of 360,000 active | inhibition, % at 20 µM;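 active = compounds that cut the enzyme signal by at least half of the control window in the single-dose screen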;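 note: plate controls were DMSO wells with enzyme plus substrate for no effect and substrate without enzyme for full effect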
Target sequence (P24666 whole entry, looked up): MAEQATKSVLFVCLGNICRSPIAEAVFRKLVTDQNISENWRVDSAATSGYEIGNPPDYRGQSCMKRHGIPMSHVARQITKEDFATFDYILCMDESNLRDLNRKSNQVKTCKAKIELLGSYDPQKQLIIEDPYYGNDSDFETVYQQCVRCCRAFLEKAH
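Test system – LMPTP-A phosphatase enzyme · Quantity – 0.625 nM LMPTP-A final · Reagent – OMFP substrate, 400 µM final · Dosing – one test concentration per compound, 20 µM, with 3% DMSO overall · Timing – 50 min enzyme reaction at room temperature, protected from light · Detection – fluorescence intensity · Controls – substrate-only low control, DMSO enzyme-plus-substrate high control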
Scp1 inh: inhibitors of human Scp-1 phosphatase; Recombinant Scp1, phosphopeptide, malachite green phosphate absorbance; AID 493091; inhibition, % at 20 µM; 0.88% of 340,000 active; Q9GZU7;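 active = inhibition above about 50% at 20 µM, limit read from the data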;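 note: plate controls were DMSO wells with enzyme for no effect and wells lacking enzyme for full effect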
Target sequence (Q9GZU7 76-261 limits assumed): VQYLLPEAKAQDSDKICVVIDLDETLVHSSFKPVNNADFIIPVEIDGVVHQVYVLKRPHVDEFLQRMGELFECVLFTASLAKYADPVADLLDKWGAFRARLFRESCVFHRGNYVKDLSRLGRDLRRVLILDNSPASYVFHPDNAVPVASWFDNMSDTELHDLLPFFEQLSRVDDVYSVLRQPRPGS
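System: SCP-1 catalytic domain; Reagent: Phospho 17-mer peptide substrate; Doses: one concentration, 20 µM, with 1.0% DMSO; Incubation: 45 min room-temperature reaction, 5 min colour, 30 min stabiliser; Signal: Phosphate-binding colour reagent, absorbance read at 630 nm.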
SUMO1 PPI mod: alters human SUMO1 binding to SIM partners; P63165; SUMO1 binding to a labelled peptide, TR-FRET, 1 h; inhibition, % at 20 µM; AID 602429; 0.33% of 360,000 active; in the data active = inhibition above about 37%
Target sequence (P63165 whole entry, looked up): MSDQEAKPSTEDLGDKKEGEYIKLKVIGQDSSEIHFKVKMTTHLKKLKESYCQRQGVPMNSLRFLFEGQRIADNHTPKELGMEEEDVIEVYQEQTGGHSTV
STEP inh: inhibitors of human striatal-enriched phosphatase STEP; P54829; recombinant STEP, OMFP fluorogenic substrate, fluorescence; inhibition, % at 20 µM; 0.25% of 360,000 active;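 active = inhibition at 20 µM, scaled per plate between control wells, above about 37%, limit read from the data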;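 note: 0% = DMSO with enzyme and substrate and 100% = substrate only without enzyme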
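material = STEP tyrosine phosphatase | reagent = fluorogenic phosphatase substrate OMFP at 25 µM final | doses = single compound dose of 20 µM, 1% DMSO final | schedule = 20 min reaction, room temperature, in the dark | measured by = fluorescence, 480/540 nm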
DNMT1 inh: inhibitors of human DNMT1 | 0.83% of 360,000 active | AID 588458 | DNMT1 molecular beacon, Hinp1I cleavage, fluorescence | inhibition (reported as % activation of signal), % at 10 µM; in the data active = inhibition above about 50%
Beacon interf DR: beacon fluorescence artifact, dose response counter-screen; shares compounds with DNMT1 inh; molecular beacon fluorescence, spectral interference counter-screen; IC50, µM; 200 tested, under 10 active; call rule not given here
DNMT1 inh conf: DNMT1 inhibition confirmation, single concentration | AID 602385 | shares compounds with DNMT1 inh | inhibition, % at 10 µM | 8% of 2,300 active | DNMT1 molecular beacon HinP1I cleavage, fluorescence;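 active = average inhibition of at least 30% in the single-concentration confirmation test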
DNMT1 interf: beacon fluorescence artifact counter-screen | shares compounds with DNMT1 inh | DNMT1 molecular beacon spectral interference counterscreen, fluorescence 485/520 | activation (fluorescence interference), % at 10 µM | 1% of 2,300 active;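 active = activation of at least 30% at 10 µM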;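 note: DNMT1 catalytic domain with a HinP1I cleavage step and a FAM/dabcyl DNA beacon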
* marks the source's active call; other numbers are inactive results.

`CCC1(CC)NC(=O)N(CC(=O)OC(C)C(=O)Nc2ccc(Cl)cn2)C1=O` (stereo not drawn) gave LMPTP inh -2, Scp1 inh -5, SUMO1 PPI mod -4, STEP inh 1 and DNMT1 inh 0.
`COc1ccccc1/C=C/C=c1\sc2nc(=O)c(Cc3ccccc3)nn2c1=O` gave LMPTP inh 11, Scp1 inh 3, SUMO1 PPI mod 15, STEP inh 5, DNMT1 inh 93*, DNMT1 inh conf 11 and DNMT1 interf -1.
`Cc1c(N2C(=O)c3ccc(Br)cc3C2=O)c(=O)n(-c2ccccc2)n1C` gave UBC9 SUMO inh 30, LMPTP inh 0, Scp1 inh -5, SUMO1 PPI mod -7, STEP inh -6 and DNMT1 inh 2.
For ClN=C1C=CC=CC1=NCl the results were LMPTP inh 68*, SUMO1 PPI mod 57*, STEP inh 8, DNMT1 inh 114*, Beacon interf DR >99, DNMT1 inh conf 36* and DNMT1 interf -8.
CC1CCc2c(sc3ncn(CCO)c(=O)c23)C1 (stereo not drawn) was read as UBC9 SUMO inh 19, LMPTP inh 0, Scp1 inh -10, SUMO1 PPI mod -2, STEP inh -1 and DNMT1 inh -3.
`CCN(CC(=O)Nc1ccccc1C(F)(F)F)C(=O)CN1C(=O)NC2(CCCCC2)C1=O` gave LMPTP inh -1, Scp1 inh -1, SUMO1 PPI mod -1, STEP inh 2 and DNMT1 inh 1.
Screening COc1cccc(N2CCN(CC(=O)NC(=O)NCc3ccco3)CC2)c1 returned UBC9 SUMO inh 14, LMPTP inh 14, Scp1 inh 9, SUMO1 PPI mod 7, STEP inh 0, DNMT1 inh 50*, DNMT1 inh conf 8 and DNMT1 interf -1.
Screening Cc1ccccc1N(C(=O)Cc1ccsc1)C(C(=O)NC1CCCCC1)c1ccc(F)cc1 (stereo not drawn) returned UBC9 SUMO inh 15, LMPTP inh 0, Scp1 inh -3, SUMO1 PPI mod 1, STEP inh -3, DNMT1 inh 59*, DNMT1 inh conf 1 and DNMT1 interf 1.
Screening Nc1c(C(=O)C2CC2)sc2nc(-c3cccs3)cc(C(F)(F)F)c12 returned UBC9 SUMO inh 29, LMPTP inh -3, Scp1 inh -7, SUMO1 PPI mod -6, STEP inh -48, DNMT1 inh 68*, DNMT1 inh conf 12 and DNMT1 interf 34*.
Screening O=C(N/N=C/c1ccc([N+](=O)[O-])o1)c1cc(-c2ccncc2)nc2ccccc12 returned UBC9 SUMO inh 13, LMPTP inh 3, Scp1 inh 29, SUMO1 PPI mod -10, STEP inh 0 and DNMT1 inh 7.
COC(=O)c1cccc(N2CCCC2=O)c1 was read as UBC9 SUMO inh -1, LMPTP inh -2, Scp1 inh 1, SUMO1 PPI mod 3, STEP inh -1 and DNMT1 inh 0.
`O=C(O)CCN1C(=O)/C(=C/c2ccc(-c3nc4ccccc4s3)o2)SC1=S` gave UBC9 SUMO inh 46, LMPTP inh 3, Scp1 inh 46, SUMO1 PPI mod 91*, STEP inh 70*, DNMT1 inh 99*, Beacon interf DR >99, DNMT1 inh conf 47* and DNMT1 interf 0.
O=[N+]([O-])c1ccc(-c2nc(Nc3cccc(O)c3)c3ccccc3n2)cc1 was read as UBC9 SUMO inh -21, LMPTP inh 7, Scp1 inh -10, SUMO1 PPI mod -28, STEP inh -5 and DNMT1 inh -3.
`C=CCn1c(SCC(=O)NCC2CCCO2)nc2scc(-c3ccco3)c2c1=O` (stereo not drawn) gave UBC9 SUMO inh 10, LMPTP inh 1, Scp1 inh -4, SUMO1 PPI mod 5, STEP inh -3 and DNMT1 inh 2.
`Nc1c(C(=O)NCc2ccccc2)c2nc3ccccc3nc2n1-c1ccc2c(c1)OCO2` gave UBC9 SUMO inh 18, LMPTP inh 1, Scp1 inh -5, SUMO1 PPI mod 14, STEP inh -4, DNMT1 inh 56*, DNMT1 inh conf 1 and DNMT1 interf 2.
`CC1CCCN(C(=O)c2ccc3c(=O)n4nc(Nc5ccccc5)sc4nc3c2)C1` (stereo not drawn) gave LMPTP inh 1, SUMO1 PPI mod -3, STEP inh 3 and DNMT1 inh 2.
`COc1ccc(O)c(C(=O)c2cnn(C(=O)c3ccc(C)cc3)c2)c1` gave LMPTP inh -1, Scp1 inh -3, SUMO1 PPI mod 23, STEP inh 2, DNMT1 inh 55*, DNMT1 inh conf -1 and DNMT1 interf -3.
Screening COc1ccc(/C=C2\SC(=S)N(CCC(=O)Nc3ccccc3C(=O)O)C2=O)cc1 returned UBC9 SUMO inh 2, LMPTP inh 1, Scp1 inh 1, SUMO1 PPI mod -1, STEP inh 2 and DNMT1 inh -1.
For S=c1[nH]nc(-c2ccncc2)n1/N=C/C=C/c1ccco1 the results were UBC9 SUMO inh 91*, LMPTP inh -1, Scp1 inh 8, SUMO1 PPI mod 27, STEP inh 1, DNMT1 inh 63*, DNMT1 inh conf 4 and DNMT1 interf 3.
For O=C(OCc1cc(=O)n2ccsc2n1)c1ccccc1NCCO the results were LMPTP inh 4, Scp1 inh 59*, SUMO1 PPI mod 11, STEP inh 5, DNMT1 inh 59*, DNMT1 inh conf 4 and DNMT1 interf 3.
For O=C(O)c1ccc(CN2C(=O)c3cccc4c([N+](=O)[O-])ccc(c34)C2=O)cc1 the results were UBC9 SUMO inh 12, LMPTP inh 0, Scp1 inh 25, SUMO1 PPI mod -11, STEP inh 3 and DNMT1 inh 21.
Screening Cc1ccc(C(=O)OC(C)C(=O)NC2CCCCC2C)s1 (stereo not drawn) returned LMPTP inh 0, Scp1 inh -2, SUMO1 PPI mod 8, STEP inh 3, DNMT1 inh 83*, DNMT1 inh conf 2 and DNMT1 interf 3.
